{"data": "Experimental data gathered from unrelated publications", "target": "Cyclin-dependent kinase-like 2 (CDKL2, Homo sapiens, UniProt Q92772)", "Sequence (Q92772 1-493, as in one of the studies)": "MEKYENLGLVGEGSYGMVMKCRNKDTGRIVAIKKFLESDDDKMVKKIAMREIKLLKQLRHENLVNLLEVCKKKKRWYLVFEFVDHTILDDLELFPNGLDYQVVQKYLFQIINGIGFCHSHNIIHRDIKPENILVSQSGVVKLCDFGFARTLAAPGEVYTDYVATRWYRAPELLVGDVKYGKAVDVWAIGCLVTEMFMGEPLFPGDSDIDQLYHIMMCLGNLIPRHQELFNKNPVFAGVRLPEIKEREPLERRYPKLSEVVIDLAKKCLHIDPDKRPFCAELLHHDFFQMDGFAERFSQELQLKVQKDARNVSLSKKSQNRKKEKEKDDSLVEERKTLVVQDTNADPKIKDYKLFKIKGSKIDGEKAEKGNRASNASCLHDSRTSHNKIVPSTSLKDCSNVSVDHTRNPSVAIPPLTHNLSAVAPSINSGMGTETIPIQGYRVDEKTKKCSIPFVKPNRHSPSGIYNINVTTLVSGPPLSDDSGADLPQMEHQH", "note": "Each line is one published result; the experiments were not run side by side."}
{"Compound": "C[C@@H](c1ccc(-n2cnc3c(N)ncnc32)cc1)N1CCc2nn(C)c(Cc3ccccc3)c2C1=O", "effect on": "binding", "method": "competition with immobilised ligand", "tested at": "0.1 µM", "remaining binding [%]": 67}
{"Compound": "COc1ccnn2ncc(-c3ccnc(N(C)C)n3)c12", "effect on": "binding", "tested at": "1 µM", "remaining binding [%]": 91}
{"Compound": "O=C(c1ccc(Nc2ncc(Cl)c(-c3ccc(Cl)s3)n2)cc1)N1CCC(N2CCCC2)CC1", "effect on": "binding", "method": "competition with immobilised ligand", "tested at": "1 µM", "remaining binding [%]": 2.3}
{"Compound": "O=C(Nc1cccnn1)N1CC(C/C=C/c2cncc(Oc3ccc(C(F)(F)F)cn3)n2)C1", "effect on": "cell-free assay", "method": "competition with immobilised ligand", "tested at": "1 µM", "remaining binding [%]": 100}
{"Compound": "N[C@H]1CCN(c2nccc(-c3cnn4ncccc34)n2)C1", "effect on": "binding", "tested at": "1 µM", "remaining binding [%]": 99}
{"Compound": "O=C(NCC1CCOCC1)c1n[nH]cc1NC(=O)c1c(F)cccc1F", "effect on": "binding", "method": "competition with immobilised ligand", "tested at": "1 µM", "remaining binding [%]": 93}
{"Compound": "CN(C)c1nccc(-c2cnn3ncccc23)n1", "effect on": "binding", "tested at": "1 µM", "remaining binding [%]": 100}
{"Compound": "CC(=O)N1CCC(c2ccc(C(=O)NC3=NCCN3)cc2C(F)(F)F)CC1", "effect on": "cell-free assay", "method": "competition with immobilised ligand", "tested at": "1 µM", "remaining binding [%]": 100}
{"Compound": "Cc1cnn2ncc(-c3ccnc(N(C)C)n3)c2c1", "effect on": "binding", "tested at": "1 µM", "remaining binding [%]": 100}
{"Compound": "CN(c1ccnc(CNc2nc(Nc3ccc4c(c3)CC(=O)N4)ncc2C(F)(F)F)n1)S(C)(=O)=O", "effect on": "cell-free assay", "method": "competition with immobilised ligand", "tested at": "1 µM", "remaining binding [%]": 84}
{"Compound": "COc1cnc(Nc2cccc(S(N)(=O)=O)c2)nc1N1CCN(c2ccccc2)C(=O)C1", "effect on": "binding", "method": "competition with immobilised ligand", "tested at": "1 µM", "remaining binding [%]": 98}
{"Compound": "FC(F)(F)Oc1cccc(-c2cnc3ccc(-c4ccncc4)nn23)c1", "effect on": "cell-free assay", "method": "competition with immobilised ligand", "tested at": "5 µM", "remaining binding [%]": 67}
{"Compound": "CO[C@@H](C)c1c(Nc2ccc([C@@H](N(C)C(=O)C3CCS(=O)(=O)CC3)C(F)(F)F)cc2)cnc2cc(Cl)nn12", "effect on": "cell-free assay", "method": "competition with immobilised ligand", "tested at": "1 µM", "remaining binding [%]": 88}
{"Compound": "O=C(NCCCN1CCOCC1)c1ccc(Nc2nccc(-c3cc4ccccc4s3)n2)cc1", "effect on": "binding", "method": "competition with immobilised ligand", "tested at": "1 µM", "remaining binding [%]": 7.3}
{"Compound": "C[C@H]1CCN(c2nccc(-c3cnn4ncccc34)n2)C1", "effect on": "binding", "tested at": "1 µM", "remaining binding [%]": 100}
{"Compound": "O=C(c1ccc(Nc2ncc(Cl)c(-c3cc4ccccc4s3)n2)cc1)N1CCC(N2CCCC2)CC1", "effect on": "binding", "method": "competition with immobilised ligand", "tested at": "1 µM", "remaining binding [%]": 2.4}
{"Compound": "CS(=O)(=O)N1CCCC(NC(=O)[C@H](CCC2CCCCC2)NC(=O)c2ccc(CNC(=O)c3cnc4ccccn34)cc2)C1 (stereo partly shown)", "effect on": "cell-free assay", "method": "competition with immobilised ligand", "tested at": "0.1 µM", "remaining binding [%]": 85}
{"Compound": "c1cnn2ncc(-c3ccnc(N4CCC45COC5)n3)c2c1", "effect on": "binding", "tested at": "1 µM", "remaining binding [%]": 91}
{"Compound": "N#Cc1ccc(Nc2ccc3[nH]c(=O)[nH]c3c2)c(Cl)c1", "effect on": "binding", "method": "competition with immobilised ligand", "tested at": "1 µM", "remaining binding [%]": 100}
{"Compound": "F[C@@H]1CCN(c2nccc(-c3cnn4ncccc34)n2)C1", "effect on": "binding", "tested at": "1 µM", "remaining binding [%]": 100}
{"Compound": "Cn1cc(Cl)c2c(Oc3c(F)cc(Nc4cc(Cl)nc(N)n4)cc3F)ccnc21", "effect on": "cell-free assay", "method": "competition with immobilised ligand", "tested at": "0.1 µM", "remaining binding [%]": 100}
{"Compound": "C=CC(=O)N1CCC(C(=O)NCC(=O)N2CCN(c3nc(-c4cnc(N)nc4C(F)F)nc(N4CCOCC4)n3)CC2)CC1", "effect on": "binding", "method": "competition with immobilised ligand", "tested at": "1 µM", "remaining binding [%]": 100}
